According to ChEMBL document CHEMBL4152216, “Syntheses and anti-pancreatic cancer activities of rakicidin A analogues” (Eur J Med Chem, 2018):

Columns and labels:
PANC-1 [1] = assay: Selectivity index, ratio of IC50 against human PANC1 cells under normoxic condition to IC50 for human PANC1 cells under hypoxic condition; assay type: functional
How it was run: (§1)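 Hypoxic selectivity index is IC50 (normoxia)/IC50 (hypoxia). Both IC50s come from the 72 h MTT assay in the same cell line, run under normoxia (37 °C, 5% CO2) or a sealed 1% O2/5% CO2/94% N2 chamber, each the mean of three independent experiments.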

PANC-1 [2] = assay: Cytotoxicity against human PANC1 cells after 72 hrs under hypoxic condition by MTT assay; assay type: functional, cell-based; conditions: PANC-1, 72 h
How it was run: (§2)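 PANC-1, PATU8988T and ASPC-1 cells were grown in DMEM with 10% FBS at 37 °C and 5% CO2, then seeded at 4000 cells/well. Compounds were added at various concentrations after 6 h. Normoxic plates stayed at 37 °C, 5% CO2. Hypoxic plates went into a chamber purged 10 min with 5% CO2/1% O2/94% N2, sealed, at 37 °C. After 72 h, MTT was added for 4 h, formazan dissolved in DMSO and read at 570 nm. IC50 is the mean ± SD of three independent experiments.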

PANC-1 [3] = assay: Cytotoxicity against human PANC1 cells after 72 hrs under normoxic condition by MTT assay; assay type: functional, cell-based; conditions: PANC-1, 72 h; how it was run: as §2
ASPC1 [4] = assay: Selectivity index, ratio of IC50 against human Aspc-1 cells under normoxic condition to IC50 for human Aspc-1 cells under hypoxic condition; assay type: functional; how it was run: as §1
PaTu 8988t [5] = assay: Selectivity index, ratio of IC50 against human PA-TU-8988T cells under normoxic condition to IC50 for human PA-TU-8988T cells under hypoxic condition; assay type: functional; how it was run: as §1
PaTu 8988t [6] = assay: Cytotoxicity against human PA-TU-8988T cells after 72 hrs under normoxic condition by MTT assay; assay type: functional, cell-based; how it was run: as §2
ASPC1 [7] = assay: Cytotoxicity against human Aspc-1 cells after 72 hrs under normoxic condition by MTT assay; assay type: functional, cell-based; conditions: ASPC1, 72 h; how it was run: as §2
PANC-1 [8] = assay: Inhibition of cancer stem cell population of human PANC1 cells assessed as CD24+/CD44+/ESA+ cell population level at 0.15 uM after 48 hrs by flow cytometric analysis (reference value: 1.7%); assay type: functional; design: scale not given: the % may be the effect or the level left
ASPC1 [9] = assay: Cytotoxicity against human Aspc-1 cells after 72 hrs under hypoxic condition by MTT assay; assay type: functional, cell-based; conditions: ASPC1, 72 h; how it was run: as §2
PaTu 8988t [10] = assay: Cytotoxicity against human PA-TU-8988T cells after 72 hrs under hypoxic condition by MTT assay; assay type: functional, cell-based; how it was run: as §2

Compound | Ratio IC50 (PANC-1 [1]) | IC50 (PANC-1 [2]) | IC50 (PANC-1 [3]) | Ratio IC50 (ASPC1 [4]) | Ratio IC50 (PaTu 8988t [5]) | IC50 (PaTu 8988t [6]) | IC50 (ASPC1 [7]) | Activity (PANC-1 [8]) | IC50 (ASPC1 [9]) | IC50 (PaTu 8988t [10])
COC(=O)C[C@@H]1NC(=O)CN(C)C(=O)/C=C/CNC(=O)[C@@H](C)[C@H]([C@H](C)CCCCCCCCCCCC(C)C)OC1=O | 0.76 | 28000 nM | 21000 nM |  |  |  |  |  |  | 
C=C1/C=C/C(=O)N(C)CC(=O)N[C@@H](CC(=O)OC)C(=O)O[C@@H]([C@H](C)CCCCCCCCCCCCCC)[C@H](C)C(=O)N1 | 1.98 | 58 nM | 120 nM | 2.8 | 1.87 | 640 nM | 980 nM | 0.7% | 350 nM | 340 nM
CCCCCCCCCCCCCC[C@@H](C)[C@@H]1OC(=O)[C@H](CC(=O)NC2CC2)NC(=O)CN(C)C(=O)/C=C/C(CO[Si](c2ccccc2)(c2ccccc2)C(C)(C)C)NC(=O)[C@H]1C (stereo partly specified) |  | > 10000 nM | > 10000 nM |  |  |  |  |  |  | 
C=C1/C=C/C(=O)N(C)CC(=O)N[C@@H](CC(=O)OC(C)C)C(=O)O[C@@H]([C@H](C)CCCCCCCCCCCC(C)C)[C@H](C)C(=O)N1 | 2.6 | 700 nM | 1800 nM |  |  |  |  |  |  | 
C#CCOC(=O)C[C@@H]1NC(=O)CN(C)C(=O)/C=C/C(=C)NC(=O)[C@@H](C)[C@H]([C@H](C)CCCCCCCCCCCC(C)C)OC1=O | 2.21 | 66 nM | 150 nM | 2.23 | 2.8 | 300 nM | 260 nM | 1.9% | 120 nM | 110 nM
C=C1/C=C/C(=O)N(C)CC(=O)N[C@@H]([C@H](O)C(=O)OCC)C(=O)O[C@@H]([C@H](C)CCCCCCCCCCCC(C)C)[C@H](C)C(=O)N1 | 2.33 | 67 nM | 160 nM | 2.64 | 3.25 | 380 nM | 480 nM |  | 180 nM | 120 nM
C=C1/C=C/C(=O)N(C)CC(=O)N[C@@H](Cc2ccccc2)C(=O)O[C@@H]([C@H](C)CCCCCCCCCCCCCC)[C@H](C)C(=O)N1 | 3.76 | 120 nM | 430 nM | 2.4 | 2.14 | 1400 nM | 1400 nM | 1.6% | 600 nM | 650 nM
C=C1/C=C/C(=O)N(C)CC(=O)N[C@@H](C(C)C)C(=O)O[C@@H]([C@H](C)CCCCCCCCCCCCCC)[C@H](C)C(=O)N1 | 3 | 350 nM | 1000 nM |  |  |  |  |  |  | 
C=C1/C=C/C(=O)N(C)CC(=O)N[C@@H](CC(=O)OCC)C(=O)O[C@@H]([C@H](C)CCCCCCCCCCCC(C)C)[C@H](C)C(=O)N1 | 2.43 | 74 nM | 180 nM | 1.85 | 2.89 | 320 nM | 280 nM |  | 150 nM | 110 nM
C=C1/C=C/C(=O)N(C)C(C)C(=O)N[C@@H]([C@H](O)C(=O)OC)C(=O)O[C@@H]([C@H](C)CCCCCCCCCCCC(C)C)[C@H](C)C(=O)N1 (single isomer, unassigned; 1c) | 9.53 | 43 nM | 410 nM | 5.71 | 2.79 | 540 nM | 1200 nM |  | 200 nM | 200 nM
C=C1/C=C/C(=O)N(CC(F)(F)F)CC(=O)N[C@@H]([C@H](O)C(=O)OC)C(=O)O[C@@H]([C@H](C)CCCCCCCCCCCC(C)C)[C@H](C)C(=O)N1 | 1.72 | 1500 nM | 2500 nM |  |  |  |  |  |  | 
